Measured values from ChEMBL document CHEMBL3603753, “Carbamoyl Triazoles, Known Serine Protease Inhibitors, Are a Potent New Class of Antimalarials” (J Med Chem, 2015).
≈ marks a conversion by molar mass, not a printed value. Calls of active or inactive are those of the source. The calls are words filed in the database; no cut-off is given here.

Legend:
Plasmodium falciparum [1] = assay: Antimalarial activity against Plasmodium falciparum infected in erythrocytes assessed as young trophozoites level at 10 times antimalarial IC50 level incubated for 24 and 48 hrs by Giemsa staining based microsocpy
[2] = Half life in mouse liver microsomes; format: ADME
[3] = Kinetic solubility of the compound by chemoluminescent nitrogen detection kinetic solubility assay; format: physicochemical; conditions: read-out: Kinetic_solubility
Plasmodium falciparum [4] = assay: Antimalarial activity against Plasmodium falciparum infected in humanized SCID mouse model of malaria infection assessed as induction of abnormal trophozoites with hemozoin granules and pyknotic cells in parasite at 217 mg/kg, po measured 96 hrs post dose by microscopic and flow cytometry method; format: functional, organism-based
Outline: (§1)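 P. falciparum-infected humanized mice, standard four-day test; compound given orally at several doses, vehicle (n = 4) and oral chloroquine 10 mg·kg⁻¹ (n = 2) as controls. Parasitemia followed per mouse. Peripheral blood sampled 96 h after starting treatment and analysed by microscopy and by flow cytometry gating infected human erythrocytes.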

Plasmodium falciparum [5] = assay: Antimalarial activity against Plasmodium falciparum infected in humanized SCID mouse model of malaria infection assessed as induction of altered rings in parasite at 217 mg/kg, po measured 96 hrs post dose by microscopic and flow cytometry method; format: functional, organism-based
Outline: as §1

Plasmodium falciparum [6] = assay: Antimalarial activity against Plasmodium Plasmodium falciparum infected in orally dosed humanized SCID mouse model of malaria infection; format: functional; conditions: po
Outline: as §1

[7] = target: T1, Subtilisin-like protease 1 (Plasmodium falciparum, UniProt O61142); assay: Inhibition of Plasmodium falciparum recombinant SUB1 using SERA4st1F-6R12 substrate incubated for 55 mins by fluorescence spectrophotometry
T1 sequence (O61142 whole entry): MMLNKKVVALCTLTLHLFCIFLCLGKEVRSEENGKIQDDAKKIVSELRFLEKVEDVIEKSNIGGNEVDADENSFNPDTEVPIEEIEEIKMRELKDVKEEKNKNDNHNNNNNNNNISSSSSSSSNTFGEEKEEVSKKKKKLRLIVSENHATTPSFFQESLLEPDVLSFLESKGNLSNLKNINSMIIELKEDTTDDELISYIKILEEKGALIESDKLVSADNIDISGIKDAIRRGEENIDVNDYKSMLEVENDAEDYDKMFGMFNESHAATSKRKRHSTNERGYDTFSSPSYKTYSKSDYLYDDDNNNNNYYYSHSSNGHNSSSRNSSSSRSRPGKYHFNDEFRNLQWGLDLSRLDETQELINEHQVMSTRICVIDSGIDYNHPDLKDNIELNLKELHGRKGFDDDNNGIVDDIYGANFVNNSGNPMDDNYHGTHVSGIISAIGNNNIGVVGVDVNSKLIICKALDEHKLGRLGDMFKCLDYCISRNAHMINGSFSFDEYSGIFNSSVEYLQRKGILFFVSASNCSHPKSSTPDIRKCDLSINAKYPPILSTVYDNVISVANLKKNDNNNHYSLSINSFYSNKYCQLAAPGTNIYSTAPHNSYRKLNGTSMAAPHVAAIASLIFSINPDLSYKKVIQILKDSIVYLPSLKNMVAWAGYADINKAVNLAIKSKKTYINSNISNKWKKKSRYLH

Blood = assay: Drug level in blood of Plasmodium falciparum infected humanized SCID mouse model of malaria infection at 217 mg/kg, po measured 96 hrs post dose; format: ADME, organism-based; conditions: in vivo
HepG2 = assay: Cytotoxicity against human HepG2 cells; format: cell-based
Plasmodium falciparum [8] = assay: Antimalarial activity against Plasmodium falciparum 3D7 infected in erythrocytes incubated for 48 hrs by [3H]hypoxanthine incorporation assay; format: functional, organism-based
Plasmodium falciparum [9] = assay: Antimalarial activity against Plasmodium falciparum infected in humanized SCID mouse model of malaria infection assessed as induction of phenotypic changes in parasite at 217 mg/kg, po measured 96 hrs post dose by microscopic and flow cytometry method; format: functional, organism-based
Outline: as §1

half-life [2]: 22.6 min | solubility kinetic [3]: 125 µM (≈ 50.6 µg/mL) | IC50 [7]: Not Active | Drug uptake (Blood): Not Active | IC50 (Plasmodium falciparum [8]): 10 nM
Compound: COc1ccc(CN(C)C(=O)n2cnc(S(=O)(=O)[C@@H]3C[C@H]4CC[C@@H]3C4)n2)cc1
Activity (Plasmodium falciparum [1]): Active | Activity (Plasmodium falciparum [4]): Active | Activity (Plasmodium falciparum [5]): Active | ED50 (Plasmodium falciparum [6]): 100 mg/kg | ED90 (Plasmodium falciparum [6]): 150 mg/kg | IC50 (HepG2): > 100000 nM | Activity (Plasmodium falciparum [9]): Active
